The source made the active and inactive calls. No cut-off for these calls is given here.

Experiment [1] concerns the target T1, Sterol regulatory element-binding protein 2 (Mus musculus) (UniProt Q3U1N2).
T1 sequence (whole entry): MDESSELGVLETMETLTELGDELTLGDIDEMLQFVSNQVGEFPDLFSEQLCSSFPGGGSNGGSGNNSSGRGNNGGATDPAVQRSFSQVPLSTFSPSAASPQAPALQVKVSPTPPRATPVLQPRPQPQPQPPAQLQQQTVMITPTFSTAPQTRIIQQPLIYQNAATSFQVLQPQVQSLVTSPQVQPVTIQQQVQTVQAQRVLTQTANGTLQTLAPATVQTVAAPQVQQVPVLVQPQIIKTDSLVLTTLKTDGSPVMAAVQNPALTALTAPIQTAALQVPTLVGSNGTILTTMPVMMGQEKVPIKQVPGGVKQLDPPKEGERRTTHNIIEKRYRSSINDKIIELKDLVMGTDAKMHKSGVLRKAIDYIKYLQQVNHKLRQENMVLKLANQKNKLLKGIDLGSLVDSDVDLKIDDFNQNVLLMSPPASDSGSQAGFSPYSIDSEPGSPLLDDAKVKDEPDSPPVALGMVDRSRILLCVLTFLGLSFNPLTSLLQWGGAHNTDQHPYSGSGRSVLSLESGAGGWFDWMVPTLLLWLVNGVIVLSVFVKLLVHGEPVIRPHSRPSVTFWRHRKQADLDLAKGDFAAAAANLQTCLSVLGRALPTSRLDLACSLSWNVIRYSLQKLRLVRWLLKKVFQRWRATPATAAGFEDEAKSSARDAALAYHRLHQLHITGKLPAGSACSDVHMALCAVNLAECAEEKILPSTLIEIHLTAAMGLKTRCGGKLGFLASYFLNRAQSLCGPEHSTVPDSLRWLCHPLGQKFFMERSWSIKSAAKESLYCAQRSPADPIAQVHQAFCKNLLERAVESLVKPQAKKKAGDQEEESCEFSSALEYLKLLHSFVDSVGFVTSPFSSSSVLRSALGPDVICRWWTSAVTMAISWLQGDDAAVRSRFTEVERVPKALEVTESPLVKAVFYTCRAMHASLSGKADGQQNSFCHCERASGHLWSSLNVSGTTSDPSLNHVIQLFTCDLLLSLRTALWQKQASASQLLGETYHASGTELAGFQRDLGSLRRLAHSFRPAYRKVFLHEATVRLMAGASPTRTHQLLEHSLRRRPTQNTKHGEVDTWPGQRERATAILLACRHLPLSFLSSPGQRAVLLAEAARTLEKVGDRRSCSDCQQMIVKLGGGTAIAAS
Kind of experiment: Activation of SREBP2 pathway in mouse primary hepatocytes assessed as increase in LDLR mRNA expression at 0.01 to 1 uM afer 16 hrs by quantitative real-time PCR analysis. The experiment is classed as cell-based.

The target of experiment [2] is T1, Sterol regulatory element-binding protein 2 (Mus musculus). Kind of experiment: Activation of SREBP2 pathway in mouse primary hepatocytes assessed as increase in HMGCR mRNA expression at 0.01 to 1 uM afer 16 hrs by quantitative real-time PCR analysis. In kind it is cell-based. For orientation: Quantitative PCR measures a nucleic acid by following its amplification.

For experiment [3], the target named is T2, Protein cereblon/3-hydroxy-3-methylglutaryl-coenzyme A reductase (Cricetulus griseus, UniProt P00347+G3H338).
T2 sequence (P00347 whole entry): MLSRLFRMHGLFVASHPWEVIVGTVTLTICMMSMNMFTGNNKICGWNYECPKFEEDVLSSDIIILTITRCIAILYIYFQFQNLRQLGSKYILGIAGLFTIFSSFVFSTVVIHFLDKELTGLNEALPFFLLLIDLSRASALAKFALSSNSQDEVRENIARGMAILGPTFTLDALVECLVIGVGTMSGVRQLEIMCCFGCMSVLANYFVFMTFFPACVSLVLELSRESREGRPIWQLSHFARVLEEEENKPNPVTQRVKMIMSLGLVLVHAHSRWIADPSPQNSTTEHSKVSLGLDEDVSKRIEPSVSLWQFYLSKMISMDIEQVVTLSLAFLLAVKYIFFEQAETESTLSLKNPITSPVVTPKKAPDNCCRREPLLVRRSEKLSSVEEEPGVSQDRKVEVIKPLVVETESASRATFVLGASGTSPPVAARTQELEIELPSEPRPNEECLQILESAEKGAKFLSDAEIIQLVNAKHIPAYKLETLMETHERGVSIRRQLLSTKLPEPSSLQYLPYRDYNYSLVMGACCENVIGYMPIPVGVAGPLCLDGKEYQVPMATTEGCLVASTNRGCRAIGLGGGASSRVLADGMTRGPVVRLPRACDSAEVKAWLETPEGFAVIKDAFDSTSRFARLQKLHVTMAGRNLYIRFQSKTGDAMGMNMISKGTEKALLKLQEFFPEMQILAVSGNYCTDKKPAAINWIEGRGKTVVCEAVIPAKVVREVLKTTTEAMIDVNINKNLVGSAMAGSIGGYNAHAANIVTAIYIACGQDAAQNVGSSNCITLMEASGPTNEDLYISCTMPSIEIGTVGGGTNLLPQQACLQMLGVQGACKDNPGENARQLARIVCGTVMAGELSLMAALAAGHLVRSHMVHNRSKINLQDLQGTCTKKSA
T2 sequence (G3H338 whole entry): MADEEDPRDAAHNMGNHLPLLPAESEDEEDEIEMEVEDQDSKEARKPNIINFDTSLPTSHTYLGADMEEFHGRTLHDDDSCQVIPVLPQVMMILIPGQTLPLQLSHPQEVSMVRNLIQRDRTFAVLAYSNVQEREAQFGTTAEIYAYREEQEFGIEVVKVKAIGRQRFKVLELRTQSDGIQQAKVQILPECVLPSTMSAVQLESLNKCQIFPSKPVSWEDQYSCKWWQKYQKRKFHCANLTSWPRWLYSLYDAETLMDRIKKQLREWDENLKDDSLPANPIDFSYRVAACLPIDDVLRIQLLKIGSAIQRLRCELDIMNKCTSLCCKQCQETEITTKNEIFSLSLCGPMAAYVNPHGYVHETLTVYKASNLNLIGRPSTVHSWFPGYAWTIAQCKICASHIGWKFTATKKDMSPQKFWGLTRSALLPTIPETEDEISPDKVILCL
Kind of experiment: Protac activity at CRBN/HMGCR in Insig-1/Insig-2 deficient Chinese hamster SRD15 cells assessed as induction of HMGCR degradation after 16 hrs by immunoblotting analysis. In short, it runs like this: (§1)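 SRD15 cells treated with compound at varying concentrations for 16 h, final DMSO ≤0.1%; RIPA lysates (Lowry protein) immunoblotted for HMGCR, densitometry normalized to actin, DMSO set to 1; DC50 = concentration giving 50% loss versus DMSO, fitted to dose-response curve, mean of 3 independent experiments.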

For experiment [4], the target named is T3, Protein cereblon/3-hydroxy-3-methylglutaryl-coenzyme A reductase (Cricetulus griseus) (UniProt P00347+G3H338). Kind of experiment: Protac activity at CRBN/HMGCR in Insig-1/Insig-2 deficient Chinese hamster SRD15 cells assessed as induction of HMGCR degradation at 0.01 to 1 uM after 16 hrs by immunoblotting analysis. The gist of the method: as §1
A further experiment deals with Huh-7. Kind of experiment: Inhibition of cholesterol biosynthesis in human HuH7 cells preincubated for 14 hrs and followed by addition of 14C-acetate and measured after 2 hrs by TL method. In kind it is functional, cell-based. The gist of the method:
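Sterol-depleted Huh7 cells (Medium B plus 5% lipoprotein-deficient serum) treated at varying concentrations for 14 h, pulse-labelled with ¹⁴C-acetate 1 μCi/μL for 2 h, washed, lysed in 0.1 M NaOH; lipids separated by TLC, ¹⁴C-cholesterol read by phosphorimager, DMSO set to 1.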

Experiment [5] concerns the target T4, Thioredoxin domain-containing protein 11 (Homo sapiens) (UniProt Q6PKC3).
T4 sequence (whole entry): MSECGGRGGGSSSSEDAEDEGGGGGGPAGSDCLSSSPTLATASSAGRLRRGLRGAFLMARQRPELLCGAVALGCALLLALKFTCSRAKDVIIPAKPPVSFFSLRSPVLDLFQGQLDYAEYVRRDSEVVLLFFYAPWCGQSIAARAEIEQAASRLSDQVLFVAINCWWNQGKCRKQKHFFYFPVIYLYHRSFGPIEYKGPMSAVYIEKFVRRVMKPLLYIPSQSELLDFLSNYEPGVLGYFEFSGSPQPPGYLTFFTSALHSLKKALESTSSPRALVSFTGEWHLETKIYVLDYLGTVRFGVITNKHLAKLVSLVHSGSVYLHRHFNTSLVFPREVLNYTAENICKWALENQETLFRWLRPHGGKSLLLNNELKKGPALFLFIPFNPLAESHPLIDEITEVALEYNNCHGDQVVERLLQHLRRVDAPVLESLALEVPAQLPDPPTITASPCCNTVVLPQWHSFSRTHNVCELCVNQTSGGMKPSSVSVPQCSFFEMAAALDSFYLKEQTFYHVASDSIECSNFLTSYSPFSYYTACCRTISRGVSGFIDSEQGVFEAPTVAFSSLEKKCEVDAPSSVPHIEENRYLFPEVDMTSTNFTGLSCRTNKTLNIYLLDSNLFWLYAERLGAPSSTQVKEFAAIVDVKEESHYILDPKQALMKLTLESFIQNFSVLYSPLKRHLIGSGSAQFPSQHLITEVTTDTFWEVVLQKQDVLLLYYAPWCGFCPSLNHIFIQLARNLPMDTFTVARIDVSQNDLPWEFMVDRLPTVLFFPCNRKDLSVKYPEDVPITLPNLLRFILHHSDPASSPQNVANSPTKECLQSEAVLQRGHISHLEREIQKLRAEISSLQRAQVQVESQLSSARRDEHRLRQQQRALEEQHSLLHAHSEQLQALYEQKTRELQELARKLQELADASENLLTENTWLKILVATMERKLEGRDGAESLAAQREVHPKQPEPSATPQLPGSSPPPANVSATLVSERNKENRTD
Kind of experiment: Activation of TXNDC11 (unknown origin).

The target in experiment [6] is T3, Protein cereblon/3-hydroxy-3-methylglutaryl-coenzyme A reductase (Cricetulus griseus). Kind of experiment: Protac activity at CRBN/HMGCR in Insig-1/Insig-2 deficient Chinese hamster SRD15 cells assessed as induction of HMGCR degradation at 3 uM after 16 hrs by immunoblotting analysis. The gist of the method: as §1
A general note: Immunoblotting shows a protein as a band on a membrane.

As a reminder, the DC50 is the concentration giving 50% degradation. On to `CC(C)c1c(C(=O)Nc2ccccc2)c(-c2cccc(OCCCCCc3cn(CCCCCCCNc4cccc5c4C(=O)N(C4CCC(=O)NC4=O)C5=O)nn3)c2)c(-c2ccc(F)cc2)n1CC[C@@H](O)C[C@@H](O)CC(=O)O` (stereo partly drawn), for which the outcome in experiment [1] and in experiment [2] was Active. For the same compound, in experiment [3], the DC50 was determined as 0.4 µM. Take `CC(C)c1c(C(=O)Nc2ccccc2)c(-c2cccc(OCCCc3cn(CCCCCCNc4cccc5c4C(=O)N(C4CCC(=O)NC4=O)C5=O)nn3)c2)c(-c2ccc(F)cc2)n1CC[C@@H](O)C[C@@H](O)CC(=O)O` (stereo partly drawn): the outcome in experiment [1] and in experiment [2] was Active. Besides, in experiment [3], the half-maximal degradation concentration (DC50) was 0.4 µM.

`CC(C)c1c(C(=O)Nc2ccccc2)c(-c2cccc(OCCCc3cn(CCCCCCCNc4cccc5c4C(=O)N(C4CCC(=O)NC4=O)C5=O)nn3)c2)c(-c2ccc(F)cc2)n1CC[C@@H](O)C[C@@H](O)CC(=O)O` (stereo partly drawn): the outcome in experiment [1] and in experiment [2] was Active. In experiment [3], the 50% degradation concentration (DC50) came out at 0.2 µM.

As to `C#CCCCOc1cccc(-c2c(C(=O)Nc3ccccc3)c(C(C)C)n(CC[C@@H](O)C[C@@H](O)CC(=O)O)c2-c2ccc(F)cc2)c1`, the outcome in experiment [4] was inactive. Consider `CC(C)c1c(C(=O)Nc2ccccc2)c(-c2cccc(OCCCCc3cn(CCCCCCCNc4cccc5c4C(=O)N(C4CCC(=O)NC4=O)C5=O)nn3)c2)c(-c2ccc(F)cc2)n1CC[C@@H](O)C[C@@H](O)CC(=O)O` (stereo partly drawn), for which the result in experiment [1] and in experiment [2] was Active. Also, the 50% degradation concentration (DC50) in experiment [3] is 0.3 µM. `C#CCOc1cccc(-c2c(C(=O)Nc3ccccc3)c(C(C)C)n(CC[C@@H](O)C[C@@H](O)CC(=O)O)c2-c2ccc(F)cc2)c1`: the outcome in experiment [4] was inactive.

With `CC(C)c1c(C(=O)Nc2ccccc2)c(-c2ccccc2)c(-c2ccc(F)cc2)n1CC[C@@H](O)C[C@@H](O)CC(=O)O`, the inhibition entry with Huh-7 was “Active”. This compound also displayed a fold change (FC) in experiment [5] of 108.

Consider `C#CCCCCCOc1cccc(-c2c(C(=O)Nc3ccccc3)c(C(C)C)n(CC[C@@H](O)C[C@@H](O)CC(=O)O)c2-c2ccc(F)cc2)c1`, for which the outcome in experiment [4] was inactive. Take `CC(C)c1c(C(=O)Nc2ccccc2)c(-c2cccc(OCCCc3cn(CCOCCOCCOCCOCCNc4ccc5c(c4)C(=O)N(C4CCC(=O)NC4=O)C5=O)nn3)c2)c(-c2ccc(F)cc2)n1CC[C@@H](O)C[C@@H](O)CC(=O)O` (stereo partly drawn): the half-maximal degradation concentration (DC50) in experiment [3] stood at 0.3 µM. The outcome in experiment [6] was inactive. Regarding `C#CCCCCOc1cccc(-c2c(C(=O)Nc3ccccc3)c(C(C)C)n(CC[C@@H](O)C[C@@H](O)CC(=O)O)c2-c2ccc(F)cc2)c1`, the result in experiment [4] was inactive. In the case of `CC(C)c1c(C(=O)Nc2ccccc2)c(-c2cccc(OCCCc3cn(CCCCCOCCCc4cccc5c4CN(C4CCC(=O)NC4=O)C5=O)nn3)c2)c(-c2ccc(F)cc2)n1CC[C@@H](O)C[C@@H](O)CC(=O)O` (stereo partly drawn), in experiment [3], the half-maximal degradation concentration (DC50) came to 2.3 µM. With `CC(C)c1c(C(=O)Nc2ccccc2)c(-c2cccc(OCCCc3cn(CCCCCCOCC#Cc4cccc5c4CN(C4CCC(=O)NC4=O)C5=O)nn3)c2)c(-c2ccc(F)cc2)n1CC[C@@H](O)C[C@@H](O)CC(=O)O` (stereo partly drawn), the DC50 in experiment [3] came out at 0.2 µM. The same measure, in the same setting: to `CC(C)c1c(C(=O)Nc2ccccc2)c(-c2cccc(OCCCCCc3cn(CCOCCOCCOCCNc4cccc5c4C(=O)N(C4CCC(=O)NC4=O)C5=O)nn3)c2)c(-c2ccc(F)cc2)n1CC[C@@H](O)C[C@@H](O)CC(=O)O` (stereo partly drawn) belongs 1.8 µM.

The record behind these values is ChEMBL document CHEMBL4602720, “Degradation versus Inhibition: Development of Proteolysis-Targeting Chimeras for Overcoming Statin-Induced Compensatory Upregulation of 3-Hydroxy-3-methylglutaryl Coenzyme A Reductase” (J Med Chem, 2020).
